According to ChEMBL document CHEMBL4616631, “Design, synthesis and evaluation of phthalide alkyl tertiary amine derivatives as promising acetylcholinesterase inhibitors with high potency and selectivity against Alzheimer's disease” (Bioorg Med Chem, 2020):
Active and inactive are the calls of the source. The rule behind the calls is not given here.

Key:
Mus musculus [1] = experiment: Antialzheimer activity in scopolamine-induced Kunming mouse model of memory impairment assessed as increase in latency time at 5 mg/kg/day, ig for 7 days followed by training trial at 1 hr post dose on day 6 and subsequent scopolamine challenge at 30 mins post training trial and measured post last dose by step-down passive avoidance test; type: functional, organism-based
Method in brief: (§1)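 Kunming mice, 18-22 g, male and female in half, 8 per group. Dosed i.g. once daily for 7 days, vehicle 0.5% CMC-Na. Day-6 training came 1 h after dosing: a 50 V, 5 s foot shock on stepping down from the platform, in a 5 min trial. Scopolamine 2.0 mg/kg i.p. followed 30 min later; control mice got none. Step-down latency and number of shocks were counted over 5 min in the test trial 24 h after training. Mean ± SEM.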

Mus musculus [2] = experiment: Antialzheimer activity in scopolamine-induced Kunming mouse model of memory impairment assessed as decrease in number of electric shock at 5 mg/kg/day, ig for 7 days followed by training trial at 1 hr post dose on day 6 and subsequent scopolamine challenge at 30 mins post training trial and measured post last dose by step-down passive avoidance test; type: functional, organism-based; method in brief: as §1
[3] = target: Butyrylcholinesterase (BuChE) (Rattus norvegicus, UniProt Q9JKC1); experiment: Inhibition of BuChE in rat serum at 50 uM using S-butylthiocholine iodide as substrate by Ellman's method relative to control; type: cell-free; settings: probe S-butylthiocholine iodide
Method in brief: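 Rat serum (25%) as BuChE source, S-butylthiocholine iodide 1 mM, DTNB 0.2%, in 0.1 mM phosphate buffer pH 7.4, 37 °C 15 min (modified Ellman); absorbance change at 405 nm. Three independent experiments, each in triplicate.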

[4] = Antioxidant activity assessed as trolox equivalent of AAPH-induced radical scavenging activity at 5 uM preincubated for 15 mins followed by AAPH addition measured every min for 90 mins by ORAC-FL assay; type: functional
Method in brief: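 ORAC-FL in 75 mM phosphate buffer, pH 7.4. Sample at 5 µM was preincubated with fluorescein (150 nM final) for 15 min at 37 °C, then AAPH was added (12 mM final). Fluorescence (ex 485/em 535 nm) was read every minute for 90 min. […] Triplicate, at least three independent assays.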

[5] = target: Amyloid-beta precursor protein (Homo sapiens) (UniProt P05067); experiment: Inhibition of HFIP-pretreated self-induced amyloid beta (1 to 42) (unknown origin) aggregation at 25 uM measured after 24 hrs by ThT fluorescence assay relative to control
Method in brief: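 Aβ1-42 was pretreated in HFIP for 24 h at room temperature, dried, and dissolved in DMSO to a 200 µM stock. Aβ (25 µM) was incubated with compound (25 µM) at 37 °C for 24 h. ThT was added at 5 µM in glycine-NaOH, pH 8.5. Fluorescence ex 446/em 490 nm, background-subtracted; inhibition = (1−IFi/IFc)×100. Triplicate.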

[6] = target: Acetylcholinesterase (Electrophorus electricus) (UniProt O42275); experiment: Inhibition of Electrophorus electricus AChE at 50 uM using […] as substrate incubated for 15 mins by Ellman's method relative to control
Method in brief: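 Eel AChE (0.05 U/mL final) with acetylthiocholine iodide 1 mM and DTNB 0.2% in […] pH 8.0, 37 °C 15 min (modified Ellman); absorbance at 412 nm. Three independent experiments, each in triplicate.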

Acetylcholinesterase = Acetylcholinesterase (Electrophorus electricus, UniProt O42275); experiment: Inhibition of Electrophorus electricus AChE using […] as substrate incubated for 15 mins by Ellman's method
[7] = target: T1, Amine oxidase [flavin-containing] A (Homo sapiens, UniProt P21397); experiment: Inhibition of recombinant human MAO-A expressed in baculovirus infected BTI insect cells at 10 uM using kynuramine as substrate measured after 30 mins by fluorescence based assay relative to control; settings: 0.5 h
T1 sequence (P21397 whole entry): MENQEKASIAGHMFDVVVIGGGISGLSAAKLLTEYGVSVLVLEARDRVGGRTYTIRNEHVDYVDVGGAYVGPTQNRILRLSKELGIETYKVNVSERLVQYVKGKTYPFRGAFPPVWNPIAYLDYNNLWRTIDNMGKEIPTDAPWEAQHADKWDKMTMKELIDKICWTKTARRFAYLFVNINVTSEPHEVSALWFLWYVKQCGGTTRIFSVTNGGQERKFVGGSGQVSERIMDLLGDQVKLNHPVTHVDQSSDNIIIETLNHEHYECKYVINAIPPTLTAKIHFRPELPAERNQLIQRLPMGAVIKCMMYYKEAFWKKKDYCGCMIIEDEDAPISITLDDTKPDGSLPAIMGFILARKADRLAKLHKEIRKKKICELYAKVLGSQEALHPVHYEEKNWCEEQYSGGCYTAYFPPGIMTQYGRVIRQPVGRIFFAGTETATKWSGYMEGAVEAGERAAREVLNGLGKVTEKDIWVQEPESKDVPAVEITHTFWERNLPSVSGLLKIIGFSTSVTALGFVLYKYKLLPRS
Method in brief: (§2)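 Recombinant human MAO-A or MAO-B (7.5 µg/mL) in 100 mM potassium phosphate, pH 7.4, with 20.2 mM KCl and DMSO below 4%. Kynuramine was 45 µM for MAO-A and 30 µM for MAO-B. Incubation 30 min at 37 °C, stopped with NaOH and water, then centrifuged. Supernatant fluorescence ex 310/em 400 nm. Triplicate.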

[8] = target: T2, Amine oxidase [flavin-containing] B (Homo sapiens, UniProt P27338); experiment: Inhibition of recombinant human MAO-B expressed in baculovirus infected BTI insect cells at 10 uM using kynuramine as substrate measured after 30 mins by fluorescence based assay relative to control; settings: 0.5 h; method in brief: as §2
T2 sequence (P27338 whole entry): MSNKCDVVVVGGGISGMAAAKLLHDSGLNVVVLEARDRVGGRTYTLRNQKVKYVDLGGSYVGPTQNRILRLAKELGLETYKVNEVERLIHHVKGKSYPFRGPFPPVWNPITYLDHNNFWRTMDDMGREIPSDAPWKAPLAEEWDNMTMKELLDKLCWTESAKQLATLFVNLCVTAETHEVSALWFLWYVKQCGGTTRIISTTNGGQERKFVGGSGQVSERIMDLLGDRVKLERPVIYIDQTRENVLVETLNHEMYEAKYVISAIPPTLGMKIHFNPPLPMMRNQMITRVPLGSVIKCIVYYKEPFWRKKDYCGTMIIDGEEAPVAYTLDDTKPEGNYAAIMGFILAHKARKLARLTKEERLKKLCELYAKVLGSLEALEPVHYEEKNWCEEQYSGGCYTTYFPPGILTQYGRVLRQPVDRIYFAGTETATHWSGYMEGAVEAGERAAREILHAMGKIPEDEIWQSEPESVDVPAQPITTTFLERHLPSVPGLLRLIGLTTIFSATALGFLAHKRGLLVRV

[9] = Permeability of the compound at 100 ug/ml measured after 18 hrs by PAMPA assay; type: ADME; settings: read-out: permeability
Method in brief: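 PAMPA-BBB. Filter coated with porcine brain lipid in dodecane. Compound (DMSO stock 5 mg/mL) was diluted to 100 µg/mL in PBS/EtOH (70:30) in the donor well, with PBS/EtOH in the acceptor. Left 18 h at 25 °C. Acceptor concentration read at ten wavelengths in four wells. Three independent runs, validated with 11 reference drugs.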

Sequence of Butyrylcholinesterase (BuChE) (Q9JKC1 whole entry): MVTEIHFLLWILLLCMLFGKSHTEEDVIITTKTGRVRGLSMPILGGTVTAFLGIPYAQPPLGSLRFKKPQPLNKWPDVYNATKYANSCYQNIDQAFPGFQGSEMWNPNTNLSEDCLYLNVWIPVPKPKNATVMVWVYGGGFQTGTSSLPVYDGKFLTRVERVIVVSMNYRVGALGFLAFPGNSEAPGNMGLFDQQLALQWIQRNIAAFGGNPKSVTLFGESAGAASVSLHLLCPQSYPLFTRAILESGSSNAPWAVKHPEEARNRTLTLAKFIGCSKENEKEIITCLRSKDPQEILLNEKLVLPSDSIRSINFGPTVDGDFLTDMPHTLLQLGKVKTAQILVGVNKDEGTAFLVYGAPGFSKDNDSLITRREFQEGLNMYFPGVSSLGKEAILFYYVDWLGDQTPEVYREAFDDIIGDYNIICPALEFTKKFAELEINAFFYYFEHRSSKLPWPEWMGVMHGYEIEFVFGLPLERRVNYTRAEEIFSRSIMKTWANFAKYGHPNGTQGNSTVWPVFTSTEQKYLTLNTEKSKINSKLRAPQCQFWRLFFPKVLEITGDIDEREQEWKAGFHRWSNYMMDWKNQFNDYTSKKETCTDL
Sequence of Amyloid-beta precursor protein (Homo sapiens) (P05067 whole entry): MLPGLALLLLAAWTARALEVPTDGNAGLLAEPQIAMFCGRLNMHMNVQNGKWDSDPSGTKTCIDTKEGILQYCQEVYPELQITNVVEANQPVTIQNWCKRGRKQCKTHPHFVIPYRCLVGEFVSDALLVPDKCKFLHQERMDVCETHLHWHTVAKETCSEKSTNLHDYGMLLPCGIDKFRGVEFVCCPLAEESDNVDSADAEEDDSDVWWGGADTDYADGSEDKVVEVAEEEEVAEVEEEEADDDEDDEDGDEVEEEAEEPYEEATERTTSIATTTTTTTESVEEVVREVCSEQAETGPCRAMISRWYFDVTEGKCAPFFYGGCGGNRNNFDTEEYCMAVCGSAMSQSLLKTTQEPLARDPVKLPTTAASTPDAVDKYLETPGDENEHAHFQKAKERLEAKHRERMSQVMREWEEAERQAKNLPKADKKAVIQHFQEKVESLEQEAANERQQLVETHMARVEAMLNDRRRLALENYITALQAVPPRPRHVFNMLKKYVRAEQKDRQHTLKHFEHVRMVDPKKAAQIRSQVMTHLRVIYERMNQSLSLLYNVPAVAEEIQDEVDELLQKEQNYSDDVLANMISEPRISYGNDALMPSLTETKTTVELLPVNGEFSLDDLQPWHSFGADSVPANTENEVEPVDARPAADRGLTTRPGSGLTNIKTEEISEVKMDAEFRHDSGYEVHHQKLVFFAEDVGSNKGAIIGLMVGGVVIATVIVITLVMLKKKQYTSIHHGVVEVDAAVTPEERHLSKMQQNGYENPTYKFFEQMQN
Sequence of Acetylcholinesterase (O42275 whole entry): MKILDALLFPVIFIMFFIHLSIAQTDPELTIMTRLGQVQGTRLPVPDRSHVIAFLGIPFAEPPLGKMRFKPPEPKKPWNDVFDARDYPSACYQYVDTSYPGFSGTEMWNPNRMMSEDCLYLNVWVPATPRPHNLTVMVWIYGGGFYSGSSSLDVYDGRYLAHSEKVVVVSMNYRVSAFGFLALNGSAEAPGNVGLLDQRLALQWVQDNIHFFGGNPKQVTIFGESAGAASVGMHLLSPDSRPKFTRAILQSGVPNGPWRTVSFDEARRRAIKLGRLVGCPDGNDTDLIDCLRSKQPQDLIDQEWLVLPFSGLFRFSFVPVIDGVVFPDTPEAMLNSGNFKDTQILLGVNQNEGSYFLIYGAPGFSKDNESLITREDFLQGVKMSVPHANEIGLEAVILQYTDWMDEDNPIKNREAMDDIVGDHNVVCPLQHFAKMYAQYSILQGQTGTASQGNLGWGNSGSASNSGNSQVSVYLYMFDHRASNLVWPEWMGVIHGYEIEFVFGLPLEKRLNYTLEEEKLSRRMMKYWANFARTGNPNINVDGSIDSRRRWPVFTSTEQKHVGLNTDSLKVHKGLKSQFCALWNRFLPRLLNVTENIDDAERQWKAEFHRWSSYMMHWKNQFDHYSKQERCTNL
Sequence of Acetylcholinesterase (Electrophorus electricus) (O42275 24-633 limits assumed): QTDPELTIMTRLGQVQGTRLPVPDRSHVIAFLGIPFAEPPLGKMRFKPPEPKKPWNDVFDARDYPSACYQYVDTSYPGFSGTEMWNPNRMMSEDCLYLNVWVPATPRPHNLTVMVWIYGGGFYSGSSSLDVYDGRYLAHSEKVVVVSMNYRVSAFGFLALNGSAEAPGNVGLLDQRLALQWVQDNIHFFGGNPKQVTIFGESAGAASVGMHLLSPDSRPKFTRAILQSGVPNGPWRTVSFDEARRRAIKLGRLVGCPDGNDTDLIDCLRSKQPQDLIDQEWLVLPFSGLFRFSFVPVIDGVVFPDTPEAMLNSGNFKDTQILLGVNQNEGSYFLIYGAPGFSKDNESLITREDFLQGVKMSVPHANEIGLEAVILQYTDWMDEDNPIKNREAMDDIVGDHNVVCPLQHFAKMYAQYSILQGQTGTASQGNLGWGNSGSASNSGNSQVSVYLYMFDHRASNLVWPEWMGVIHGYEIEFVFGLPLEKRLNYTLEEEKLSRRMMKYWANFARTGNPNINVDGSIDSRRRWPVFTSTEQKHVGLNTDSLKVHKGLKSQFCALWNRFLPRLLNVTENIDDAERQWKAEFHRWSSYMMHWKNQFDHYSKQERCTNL

Structure (SMILES): COc1cc2c(cc1OC)C(=O)C(CC1CCN(Cc3ccccc3)CC1)C2 (stereo not drawn)
- Activity (Mus musculus [1]): inactive
- Activity (Mus musculus [2]): inactive

Structure (SMILES): CCCCC1OC(=O)c2ccccc21 (racemic) [RAC-3-N-BUTYLPHTHALIDE]
- inhibition at 50 µM [3]: 2.67%
- Activity [4]: 0.21 µMequiv/µM
- inhibition [5]: < 5%
- inhibition [6]: < 5%

Structure (SMILES): CCN(CCCCCCC1OC(=O)c2cc(OC)c(OC)cc21)Cc1ccccc1N(C)C (stereo not drawn)
- IC50 (Acetylcholinesterase): 1240 nM
- inhibition at 50 µM [3]: 40.5%
- Activity [4]: 0.6 µMequiv/µM
- inhibition [5]: 7.66%
- inhibition at 10 µM [7]: 14.3%
- inhibition at 10 µM [8]: 13.4%

Structure (SMILES): COc1cc2c(cc1OC)/C(=C\CCCCCN(C)Cc1ccccc1)OC2=O
- IC50 (Acetylcholinesterase): 4.84 nM
- inhibition at 50 µM [3]: 17.6%
- Activity [4]: 0.43 µMequiv/µM
- inhibition [5]: 12.4%
- inhibition at 10 µM [7]: 22.3%
- inhibition at 10 µM [8]: 5.66%
- Papp at 18 h, 100 ug/ml [9]: 10.3 ×10⁻⁶ cm/s

Structure (SMILES): COc1ccccc1CN(C)CCC/C=C1/OC(=O)c2cc(OC)c(OC)cc21
- IC50 (Acetylcholinesterase): 410 nM
- inhibition at 50 µM [3]: 21.9%
- Activity [4]: 0.38 µMequiv/µM
- inhibition [5]: 19.1%
- inhibition at 10 µM [7]: 4.9%
- inhibition at 10 µM [8]: 9.44%

Structure (SMILES): CCN(CCC/C=C1\OC(=O)c2cc(OC)c(OC)cc21)Cc1ccccc1OC
- IC50 (Acetylcholinesterase): 1540 nM
- inhibition at 50 µM [3]: 18.7%
- Activity [4]: 0.94 µMequiv/µM
- inhibition [5]: 23.8%
- inhibition at 10 µM [7]: 26.7%
- inhibition at 10 µM [8]: 12%

Structure (SMILES): CCN(CC)CCC/C=C1/OC(=O)c2cc(OC)c(OC)cc21
- IC50 (Acetylcholinesterase): 6260 nM
- inhibition at 50 µM [3]: 4.19%
- Activity [4]: 0.22 µMequiv/µM
- inhibition [5]: 15.1%
- inhibition at 10 µM [7]: 5.77%
- inhibition at 10 µM [8]: 19.7%

Structure (SMILES): COc1cc2c(cc1OC)C(CCCCCCN(C)Cc1ccccc1)OC2=O (stereo not drawn)
- IC50 (Acetylcholinesterase): 160 nM
- inhibition at 50 µM [3]: 13.9%
- Activity [4]: 0.25 µMequiv/µM
- inhibition [5]: 13%
- inhibition at 10 µM [7]: 7.88%
- inhibition at 10 µM [8]: 16.3%
- Papp at 18 h, 100 ug/ml [9]: 13.6 ×10⁻⁶ cm/s

Structure (SMILES): CCN(CCCCC/C=C1/OC(=O)c2cc(OC)c(OC)cc21)Cc1ccccc1N(C)C
- IC50 (Acetylcholinesterase): 890 nM
- inhibition at 50 µM [3]: 35.2%
- Activity [4]: 1.2 µMequiv/µM
- inhibition [5]: 13%
- inhibition at 10 µM [7]: 28%
- inhibition at 10 µM [8]: 7.3%

Structure (SMILES): CCN(CCC/C=C1\OC(=O)c2cc(OC)c(OC)cc21)Cc1ccccc1
- IC50 (Acetylcholinesterase): 360 nM
- inhibition at 50 µM [3]: 17.3%
- Activity [4]: 0.36 µMequiv/µM
- inhibition [5]: 17%
- inhibition at 10 µM [7]: 10.4%
- inhibition at 10 µM [8]: 13.8%

Structure (SMILES): CCN(CCC/C=C1\OC(=O)c2cc(OC)c(OC)cc21)Cc1ccccc1N(C)C
- IC50 (Acetylcholinesterase): 210 nM
- inhibition at 50 µM [3]: 40.5%
- Activity [4]: 0.78 µMequiv/µM
- inhibition [5]: 15.4%
- inhibition at 10 µM [7]: 29.1%
- inhibition at 10 µM [8]: 9.9%

Structure (SMILES): COc1cc2c(cc1OC)/C(=C/CCCN1CCCCC1)OC2=O
- IC50 (Acetylcholinesterase): 4560 nM
- inhibition at 50 µM [3]: 21.9%
- Activity [4]: 0.28 µMequiv/µM
- inhibition [5]: 4.9%
- inhibition at 10 µM [7]: 1.95%
- inhibition at 10 µM [8]: 32.3%

Structure (SMILES): COc1ccccc1CN(C)CCC/C=C1\OC(=O)c2cc(OC)c(OC)cc21
- IC50 (Acetylcholinesterase): 1640 nM
- inhibition at 50 µM [3]: 16.8%
- Activity [4]: 0.44 µMequiv/µM
- inhibition [5]: 15.1%
- inhibition at 10 µM [7]: 2.9%
- inhibition at 10 µM [8]: 10.3%

Structure (SMILES): CCN(CCC/C=C1/OC(=O)c2cc(OC)c(OC)cc21)Cc1ccccc1
- IC50 (Acetylcholinesterase): 1400 nM
- inhibition at 50 µM [3]: 11%
- Activity [4]: 0.52 µMequiv/µM
- inhibition [5]: 30.3%
- inhibition at 10 µM [7]: 12.6%
- inhibition at 10 µM [8]: 15.8%

Structure (SMILES): COc1cc2c(cc1OC)C(CCCCN(C)Cc1ccccc1)OC2=O (stereo not drawn)
- IC50 (Acetylcholinesterase): 350 nM
- inhibition at 50 µM [3]: 11.5%
- Activity [4]: 0.29 µMequiv/µM
- inhibition [5]: 8.9%
- inhibition at 10 µM [7]: 8%
- inhibition at 10 µM [8]: 6.4%

Structure (SMILES): COc1cc2c(cc1OC)C(CCCCN1CCCCC1)OC2=O (stereo not drawn)
- IC50 (Acetylcholinesterase): 15800 nM
- inhibition at 50 µM [3]: 8.14%
- Activity [4]: 0.22 µMequiv/µM
- inhibition [5]: < 5%
- inhibition at 10 µM [7]: 1.92%
- inhibition at 10 µM [8]: 34.7%

Structure (SMILES): CCN(CCC/C=C1/OC(=O)c2cc(OC)c(OC)cc21)Cc1ccc(N(C)C)cc1
- IC50 (Acetylcholinesterase): 13800 nM
- inhibition at 50 µM [3]: 14.1%
- Activity [4]: 2.89 µMequiv/µM
- inhibition [5]: 21.7%
- inhibition at 10 µM [7]: 12.7%
- inhibition at 10 µM [8]: 17%
